One assay has as its target D55C MelBSt mutant (Salmonella typhimurium, UniProt P30878, D55C). The assay is described as follows: Thermal denaturation by CD spectroscopy. It is filed as binding. As to conditions: D55C MelBSt 10 µM, component at 50 mM in CD buffer, ellipticity at 210 nm.
In the next assay the target is WT MelBSt (Salmonella typhimurium, UniProt P30878). Briefly: Thermal denaturation by CD spectroscopy. The format is binding. Summed up:
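Samples sat in a 1-mm cuvette. Ellipticity at 210 nm was recorded from 25–80°C at 1°C intervals, ramping 1°C/min, and expressed as percent unfolded. Tm is the half-maximal ellipticity decrease by curve fitting. Data are SEM; unpaired t test, P<0.05.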

Where [1] appears, read: WT MelBSt 10 µM, component at 50 mM in CD buffer, ellipticity at 210 nm.

Marks after values point to notes of the source that are not given here.

With `[K+]` [K^+], at D55C MelBSt mutant, the 10% unfolding worked out at 46.51 ± 0.71 °C, the “50% unfolding (Tm)” value was determined as 56.15 ± 0.16 °C and the 90% unfolding is 65.07 ± 0.06 °C. At WT MelBSt (setting [1]), the 10% unfolding was 46.06 ± 0.02 °C, the “50% unfolding (Tm)” value was found to be 53.34 ± 0.04 °C and the 90% unfolding stood at 59.94 ± 0.69 °C. In addition, the “denaturation completed faster than in the absence of salt” value at WT MelBSt (WT MelBSt, above 60°C, nonspecific salt effect) was 4–5 °C. In addition, the ΔTm at WT MelBSt (WT MelBSt, difference in Tm compared with apo) was 0.05 ^d (>0.05 ^e) °C.

The values are drawn from publication PMC8200842 (The Journal of General Physiology, 2021).
